# Test results reported in ChEMBL document CHEMBL5096220, “Selective Inhibition of the Periodontal Pathogen Porphyromonas gingivalis by Third-Generation Zafirlukast Derivatives” (J Med Chem, 2022).
# Active and inactive are the calls of the source. The calls are words filed in the database; no cut-off is given here.
# Experiments:
# Porphyromonas gingivalis [1] = experiment: Antibiofilm activity against Porphyromonas gingivalis ATCC 33277 assessed as inhibition of biofilm at 25 uM measured after 48 hrs by safranin staining relative to control; type: functional; design: scale not given: the % may be the effect or the level left
# How it was run: (§1)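 Biofilm formation: P. gingivalis ATCC 33277 (10^8 cells/well) was grown in supplemented BHI under anaerobic conditions with gentle shaking, exposed to 10, 25, 50 or 100 μM for 48 h. Biomass was stained with 0.1% safranin and A492 measured. Biofilm growth % = 100×OD treated/OD DMSO control. Positive controls: tetracycline 2.81 μM.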
# Porphyromonas gingivalis [2] = experiment: Bactericidal activity against Porphyromonas gingivalis ATCC 33277 assessed as reduction in colony formation at 100 uM measured 24 hrs […] relative to control; type: functional; design: scale not given: the % may be the effect or the level left; details: in the assay text read “CFU assay” for “safranin staining”
# How it was run: (§2)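 P. gingivalis ATCC 33277 (10^8/well) was grown anaerobically in supplemented BHI and treated 24 h at 1, 10 or 100 μM in DMSO. Cultures were diluted 1:400 and plated on blood agar; colonies were counted after 5 days anaerobic incubation. % inhibition was based on CFUs/mL vs medium-only cultures, three independent replicates. Controls: tetracycline 2.81 μM, DMSO.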
# Porphyromonas gingivalis [3] = experiment: Bactericidal activity against Porphyromonas gingivalis ATCC 33277 assessed as reduction in colony formation at 10 uM measured 24 hrs by safranin staining relative to control; type: functional; design: scale not given: the % may be the effect or the level left; details: in the assay text read “CFU assay” for “safranin staining”; how it was run: as §2
# HepG2 = experiment: Cytotoxicity against human HepG2 cells assessed as cell survival rate at upto 31.3 to 62.6 microg/ml measured after 24 hrs by resazurin dye based analysis relative to control; type: functional; details: dose 31.3-62.6 µg/ml, at 31.3 to 62.6 µg/mL
# How it was run: (§3)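 HEK-293 and HepG2 cells were maintained in DMEM with 10% FBS and 1% Pen/Strep at 37 °C, 5% CO2. Compounds were tested over 0–62.6 μg/mL. Survival values above 100% were normalized to 100%.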
# Porphyromonas gingivalis [4] = experiment: Antibacterial activity against Porphyromonas gingivalis ATCC 33277 assessed as growth inhibition at 100 uM measured after 30 mins by WST-1 assay relative to control; type: functional; design: scale not given: the % may be the effect or the level left
# How it was run: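 P. gingivalis ATCC 33277 (10^8 cells/well) was grown to log phase in supplemented BHI under anaerobic conditions and incubated 24 h with treatments. WST-1 A405 was read 30 min after reagent addition. Growth inhibition was calculated relative to medium-only cultures, six independent replicates per condition.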
# Porphyromonas gingivalis [5] = experiment: Antibiofilm activity against Porphyromonas gingivalis ATCC 33277 assessed as inhibition of biofilm at 50 uM measured after 48 hrs by safranin staining relative to control; type: functional; design: scale not given: the % may be the effect or the level left; how it was run: as §1
# [6] = Cytotoxicity against human OKF6 cells assessed as reduction in cell viability at 100 uM by Annexin V-FITC/PI staining based flow cytometric analysis relative to control; type: toxicity; details: okf6, 100 µM
# How it was run: (§4)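 OKF6 keratinocytes were exposed 24 h to 10 or 100 μM. Apoptosis/necrosis was assessed by FITC-Annexin V staining and flow cytometry, ≥10,000 events per condition, in duplicate across two independent experiments. Controls: medium, 1% DMSO, staurosporine 8 μM.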
# [7] = Cytotoxicity against human OKF6 cells assessed as morphological change at 100 uM […]; type: toxicity, cell-based; details: okf6, 100 µM
# How it was run: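 OKF6 oral keratinocytes were treated 24 h at 10 or 100 μM. Cell morphology and density were examined by microscopy across the entire well. Controls: medium, 1% DMSO, staurosporine 8 μM.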
# Porphyromonas gingivalis [8] = experiment: Antibacterial activity against Porphyromonas gingivalis assessed as reduction of CFU at 10 uM incubated for 5 days measured by […]; type: functional, organism-based; details: time 5.0 day; how it was run: as §2
# Porphyromonas gingivalis [9] = experiment: Antibiofilm activity against Porphyromonas gingivalis ATCC 33277 assessed as inhibition of biofilm at 10 uM measured after 48 hrs by safranin staining relative to control; type: functional; design: scale not given: the % may be the effect or the level left; how it was run: as §1
# [10] = Cytotoxicity against human OKF6 cells assessed as reduction in cell viability at 10 uM by Annexin V-FITC/PI staining based flow cytometric analysis relative to control; type: toxicity; details: okf6, 10 µM; how it was run: as §4
# Actinomyces naeslundii = experiment: Antibacterial activity against Actinomyces naeslundii ATCC 49340 assessed as growth inhibition at 100 uM measured after 24 hrs by WST-1 assay relative to control; type: functional; design: scale not given: the % may be the effect or the level left
# How it was run: (§5)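 A. naeslundii ATCC 49340 (anaerobic) and S. sanguinis ATCC 10556 (aerobic) were grown in BHI with 5 μg/mL hemin and 1 μg/mL menadione to log phase, 10^8 cells/well. They were exposed to 1, 10 or 100 μM for 24 h, then WST-1 was added. […] Controls: DMSO, penicillin/streptomycin 1X.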
# Fusobacterium nucleatum = experiment: Antibacterial activity against Fusobacterium nucleatum ATCC 25586 assessed as growth inhibition at 100 uM measured after 24 hrs by WST-1 assay relative to control; type: functional; design: scale not given: the % may be the effect or the level left
# How it was run: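 F. nucleatum ATCC 25586 was grown anaerobically in hemin/menadione-supplemented BHI to log phase, 10^8 cells/well. Treatment was 1, 10 or 100 μM for 24 h. WST-1 absorbance at 405 nm was read 30 min after reagent addition. % inhibition was calculated vs medium-only cultures, six independent replicates. Controls: DMSO, tetracycline 2.81 μM.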
# Streptococcus sanguinis = experiment: Antibacterial activity against Streptococcus sanguinis ATCC 10556 assessed as growth inhibition at 100 uM measured after 24 hrs by WST-1 assay relative to control; type: functional; design: scale not given: the % may be the effect or the level left; how it was run: as §5
# [11] = Hemolytic activity in mouse RBC at 27 microg/ml incubated for 1 hr; type: toxicity, cell-based, Erythrocyte; details: mouse red blood cells (erythrocytes), at 27 µg/mL, read-out: Activity
# Erythrocyte = experiment: Hemolytic activity in mouse RBC upto 100 uM incubated for 1 hr; type: toxicity, cell-based
# How it was run: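 Murine red blood cells incubated with compound at 3.13 to 100 μM for 1 h at 37 °C. PBS only was the negative control; Triton X-100 (1% v/v) set 100% hemolysis.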
# Porphyromonas gingivalis [12] = experiment: Antibacterial activity against Porphyromonas gingivalis ATCC 33277 assessed as growth inhibition at 10 uM measured after 24 hrs by WST-1 assay relative to control; type: functional; design: scale not given: the % may be the effect or the level left
# How it was run: (§6)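 Log-phase P. gingivalis ATCC 33277 was grown anaerobically in hemin/menadione-supplemented BHI, 10^8 cells/well, and treated for 24 h (DMSO vehicle). […] Derivatives: six independent replicates; controls: 42 replicates.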
# Porphyromonas gingivalis [13] = experiment: Antibacterial activity against Porphyromonas gingivalis ATCC 33277 assessed as growth inhibition at 1 to 100 uM measured after 24 hrs by WST-1 assay relative to control; type: functional; design: scale not given: the % may be the effect or the level left; details: dose 1-100 µM; how it was run: as §6
# Porphyromonas gingivalis [14] = experiment: Antibiofilm activity against Porphyromonas gingivalis ATCC 33277 assessed as inhibition of biofilm at 100 uM measured after 48 hrs by safranin staining relative to control; type: functional; design: scale not given: the % may be the effect or the level left; how it was run: as §1
# Porphyromonas gingivalis [15] = experiment: Antibacterial activity against Porphyromonas gingivalis ATCC 33277 assessed as growth inhibition at 25 uM measured after 24 hrs by WST-1 assay relative to control; type: functional; design: scale not given: the % may be the effect or the level left; how it was run: as §6
# Porphyromonas gingivalis [16] = experiment: Antibacterial activity against Porphyromonas gingivalis ATCC 33277 assessed as growth inhibition at 50 uM measured after 24 hrs by WST-1 assay relative to control; type: functional; design: scale not given: the % may be the effect or the level left; how it was run: as §6
# [17] = Hemolytic activity in mouse RBC at 100 uM incubated for 1 hr; type: toxicity, cell-based, Erythrocyte; details: mouse red blood cells (erythrocytes), read-out: Activity
# How it was run: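 Murine red blood cells were incubated 1 h at 37 °C with compounds at 3.13–100 μM. PBS served as the negative control and Triton X-100 (1% v/v) as the 100% hemolysis reference.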
# HEK293 = experiment: Cytotoxicity against HEK293 cells assessed as cell survival rate upto 31.3 microg/ml measured after 24 hrs by resazurin dye based analysis; type: functional; details: Homo sapiens, dose <= 31.3 µg/ml; how it was run: as §3
# Porphyromonas gingivalis [18] = experiment: Antibacterial activity against Porphyromonas gingivalis ATCC 33277 assessed as growth inhibition at 1 uM measured after 24 hrs by WST-1 assay relative to control; type: functional; design: scale not given: the % may be the effect or the level left; how it was run: as §6
# Porphyromonas gingivalis [19] = experiment: Antibacterial activity against Porphyromonas gingivalis at 100 uM incubated for 5 days measured by […] relative to control; type: functional; details: dose 10 µM; time 5 day; in the assay text read “10 uM” for “100 uM”; how it was run: as §2
# Porphyromonas gingivalis [20] = experiment: Antibiofilm activity against Porphyromonas gingivalis ATCC 33277 assessed as inhibition of biofilm at 10 to 100 uM measured after 48 hrs by safranin staining relative to control; type: functional; design: scale not given: the % may be the effect or the level left; details: dose 10-100 µM; how it was run: as §1
smiles,measurement,setting,value
COc1ccc(Cc2cn(C)c3ccc([N+](=O)[O-])cc23)cc1C(=O)NS(=O)(=O)c1ccccc1F,Activity,Porphyromonas gingivalis [1],52%
same,Activity,Porphyromonas gingivalis [2],100%
same,Activity,Porphyromonas gingivalis [3],96%
same,Activity,HepG2,>76%
same,Activity,Porphyromonas gingivalis [4],61%
COc1ccc(Cc2cn(C)c3ccc([N+](=O)[O-])cc23)cc1C(=O)NS(=O)(=O)c1ccccc1Cl,Activity,Porphyromonas gingivalis [1],55%
same,Activity,Porphyromonas gingivalis [2],100%
same,Activity,Porphyromonas gingivalis [3],Active
same,Activity,Porphyromonas gingivalis [5],58%
same,Activity,HepG2,>76%
same,Activity,[6],5%
same,Activity,[7],Toxic
same,Activity,Porphyromonas gingivalis [4],61%
same,Activity,Porphyromonas gingivalis [8],Active
same,Activity,Porphyromonas gingivalis [9],53%
same,Activity,[10],9%
COc1ccc(Cc2cn(C)c3ccc([N+](=O)[O-])cc23)cc1C(=O)NS(=O)(=O)c1c(F)cccc1F,Activity,Porphyromonas gingivalis [2],100%
same,Activity,Actinomyces naeslundii,40%
same,Activity,Fusobacterium nucleatum,76%
same,Activity,Streptococcus sanguinis,40%
same,Activity,Porphyromonas gingivalis [4],61%
COc1ccc(Cc2cn(CC(C)C)c3ccc([N+](=O)[O-])cc23)cc1C(=O)NS(=O)(=O)c1ccc([N+](=O)[O-])cc1,Activity,Porphyromonas gingivalis [2],100%
same,Activity,Porphyromonas gingivalis [4],73%
C[C@@H]1[C@H](O)[C@@H](C)/C=C/C=C/C=C/C=C/C=C/C=C/C=C/[C@H](O[C@@H]2O[C@H](C)[C@@H](O)[C@H](N)[C@@H]2O)C[C@@H]2O[C@](O)(C[C@@H](O)C[C@@H](O)[C@H](O)CC[C@@H](O)C[C@@H](O)CC(=O)O[C@H]1C)C[C@H](O)[C@H]2C(=O)O [AMPHOTERICIN B],"hemolysis at 1 h, 27 microg/ml",[11],0%
COc1ccc(Cc2cn(C)c3ccc([N+](=O)[O-])cc23)cc1C(=O)NS(=O)(=O)c1ccccc1Br,Activity,Porphyromonas gingivalis [2],100%
same,Activity,Porphyromonas gingivalis [3],Active
same,Activity,HepG2,>76%
same,Activity,[7],Toxic
same,Activity,Porphyromonas gingivalis [4],61%
same,Activity,Porphyromonas gingivalis [8],Active
CCCn1cc(Cc2ccc(OC)c(C(=O)NS(=O)(=O)c3ccccc3F)c2)c2cc([N+](=O)[O-])ccc21,Activity,Erythrocyte,<= 25%
CCCn1cc(Cc2ccc(OC)c(C(=O)NS(=O)(=O)c3ccc([N+](=O)[O-])cc3)c2)c2cc([N+](=O)[O-])ccc21,Activity,Porphyromonas gingivalis [12],77%
same,Activity,Porphyromonas gingivalis [2],100%
same,Activity,Porphyromonas gingivalis [13],60%
same,Activity,Erythrocyte,<= 15%
CN(C)[C@@H]1C(O)=C(C(N)=O)C(=O)[C@@]2(O)C(O)=C3C(=O)c4c(O)cccc4[C@@](C)(O)[C@H]3C[C@@H]12 [TETRACYCLINE],Activity,Porphyromonas gingivalis [14],57%
CCCCn1cc(Cc2ccc(OC)c(C(=O)NS(=O)(=O)c3ccccc3F)c2)c2cc([N+](=O)[O-])ccc21,Activity,Erythrocyte,<= 25%
COc1cc(C(=O)NS(=O)(=O)c2ccccc2C)ccc1Cc1cn(C)c2ccc(NC(=O)OC3CCCC3)cc12 [ZAFIRLUKAST],Activity,Porphyromonas gingivalis [15],74%
same,Activity,Porphyromonas gingivalis [16],88%
same,Activity,Porphyromonas gingivalis [14],58%
same,"hemolysis at 1 h, 100 µM",[17],72%
same,Activity,HEK293,Not toxic
CCn1cc(Cc2ccc(OC)c(C(=O)NS(=O)(=O)c3ccc([N+](=O)[O-])cc3)c2)c2cc([N+](=O)[O-])ccc21,Activity,Porphyromonas gingivalis [12],77%
same,Activity,Porphyromonas gingivalis [2],100%
same,Activity,Porphyromonas gingivalis [3],19%
same,Activity,Porphyromonas gingivalis [18],6%
CCCCn1cc(Cc2ccc(OC)c(C(=O)NS(=O)(=O)c3ccc([N+](=O)[O-])cc3)c2)c2cc([N+](=O)[O-])ccc21,Activity,Porphyromonas gingivalis [12],77%
same,Activity,Porphyromonas gingivalis [2],100%
same,Activity,Porphyromonas gingivalis [13],69%
same,Activity,Porphyromonas gingivalis [5],63%
same,Activity,[6],23%
same,Activity,Porphyromonas gingivalis [14],57%
same,Activity,Porphyromonas gingivalis [19],71%
same,Activity,Erythrocyte,<= 15%
same,Activity,[10],63%
COc1ccc(Cc2cn(C)c3ccc([N+](=O)[O-])cc23)cc1C(=O)NS(=O)(=O)c1ccc([N+](=O)[O-])cc1,Activity,Porphyromonas gingivalis [12],63%
same,Activity,Porphyromonas gingivalis [2],100%
same,Activity,Porphyromonas gingivalis [3],Active
same,Activity,Porphyromonas gingivalis [18],0%
same,Activity,Porphyromonas gingivalis [20],86%
